Assay results taken from ChEMBL document CHEMBL1687901 (J Med Chem, 2011).
Values after ≈ are worked out from the molar mass of the structure shown.

Experiments:
Staphylococcus aureus [1] = experiment: Antibacterial activity against tetracycline-resistant Staphylococcus aureus isolate 158 harboring tet(K) gene by CLSI M07-A8 method; type: functional
How it was run: (§1)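 MICs were determined by CLSI broth microdilution in freshly prepared cation-adjusted Mueller Hinton broth, kept at 4 °C before use. Defibrinated horse blood was added as appropriate. Runs met QC ranges for comparator antibiotics with ATCC quality control strains.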

Staphylococcus aureus [2] = experiment: Antibacterial activity against wild type Staphylococcus aureus Smith ATCC 13709 by CLSI M07-A8 method; type: functional
Escherichia coli [3] = experiment: Inhibition of protein synthesis in Escherichia coli S30 extract by coupled transcription/translation assay; type: functional
How it was run: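 Coupled transcription/translation used an E. coli S30 extract with a firefly luciferase reporter. Compounds were diluted in water and tested as a three-point titration in duplicate. Reactions ran 1 h at 37 °C and were stopped on ice for 5 min, then luciferase substrate was added and luminescence read. Percent inhibition was calculated against uninhibited controls averaged per plate, and IC50 derived.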

Klebsiella pneumoniae = experiment: Antibacterial activity against Klebsiella pneumoniae ATCC 13883 by CLSI M07-A8 method; type: functional
Streptococcus pneumoniae [4] = experiment: Antibacterial activity against tetracycline-resistant Streptococcus pneumoniae isolate 160 harboring tet(M) gene by CLSI M07-A8 method; type: functional; how it was run: as §1
Escherichia coli [5] = experiment: Antibacterial activity against tetracycline-resistant Escherichia coli isolate 155 harboring tet(A) gene by CLSI M07-A8 method; type: functional
How it was run: as §1, with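 “appropriate. The highest concentration tested was 32 μg/mL.” for “appropriate.”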

Staphylococcus aureus [6] = experiment: Antibacterial activity against tetracycline-resistant Staphylococcus aureus isolate 161 harboring tet(M) gene by CLSI M07-A8 method; type: functional; how it was run: as §1
Streptococcus pneumoniae [7] = experiment: Antibacterial activity against Streptococcus pneumoniae ATCC 49619 by CLSI M07-A8 method; type: functional
Escherichia coli [8] = experiment: Antibacterial activity against Escherichia coli ATCC 25922 by CLSI M07-A8 method; type: functional
[9] = Clearance in Sprague-Dawley rat at 1 mg/kg, iv and 10 mg/kg, po; type: ADME, organism-based; details: in vivo
Staphylococcus aureus [10] = experiment: Antibacterial activity against Staphylococcus aureus ATCC 13709 infected in iv dosed mouse septicemia model assessed as mouse protection after 48 hrs; type: functional; details: ATCC 13709, iv, read-out: PD50
How it was run: (§2)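 Mice were challenged intraperitoneally with bacteria mixed with 5% mucin. For S. aureus ATCC 13709 (Smith) the inoculum was 2.1 × 10^6 cfu/mouse, and for E. coli ATCC 25922 it was 2.0 × 10^7 cfu/mouse. PD50 in mg/kg was calculated from survival at 48 h.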

Streptococcus pneumoniae [11] = experiment: Antibacterial activity against Streptococcus pneumoniae by CLSI M07-A8 method; type: functional
in vivo = details: Sprague-Dawley, rat, iv, 1 mg/kg
Staphylococcus aureus [12] = experiment: Antibacterial activity against Staphylococcus aureus by CLSI M07-A8 method; type: functional
Escherichia coli [13] = experiment: Antibacterial activity against Escherichia coli by CLSI M07-A8 method; type: functional
[14] = Half life in Sprague-Dawley rat at 1 mg/kg, iv and 10 mg/kg, po; type: ADME, organism-based; details: in vivo
Rattus norvegicus = experiment: Oral bioavailability in Sprague-Dawley rat at 1 mg/kg, iv and 10 mg/kg, po; type: ADME, organism-based; details: in vivo
[15] = AUC in Sprague-Dawley rat at 1 mg/kg, iv and 10 mg/kg, po; type: ADME, organism-based; details: plasma
Haemophilus influenzae = experiment: Antibacterial activity against Haemophilus influenzae by CLSI M07-A8 method; type: functional
Escherichia coli [16] = experiment: Antibacterial activity against Escherichia coli ATCC 25922 infected in iv dosed mouse septicemia model assessed as mouse protection after 48 hrs; type: functional; details: ATCC 25922, iv, read-out: PD50; how it was run: as §2
Staphylococcus aureus [17] = experiment: Antibacterial activity against Staphylococcus aureus ATCC 13709 infected in mouse septicemia model assessed as mouse survival at 0.05 to 10 mg/kg, iv after 48 hrs; details: dose mg/kg 0.05-10

| Compound | MIC (Staphylococcus aureus [1]) | MIC (Staphylococcus aureus [2]) | IC50 (Escherichia coli [3]) | MIC (Klebsiella pneumoniae) | MIC (Streptococcus pneumoniae [4]) | MIC (Escherichia coli [5]) | MIC (Staphylococcus aureus [6]) | MIC (Streptococcus pneumoniae [7]) | MIC (Escherichia coli [8]) | ED50 (Staphylococcus aureus [10]) | MIC50 (Staphylococcus aureus [12]) | MIC90 (Staphylococcus aureus [12]) | MIC90 (Escherichia coli [13]) | ED50 (Escherichia coli [16]) | other results |
| --- | --- | --- | --- | --- | --- | --- | --- | --- | --- | --- | --- | --- | --- | --- | --- |
| CN(C)[C@@H]1C(O)=C(C(N)=O)C(=O)[C@@]2(O)C(O)=C3C(=O)c4c(O)c(N)nc(Cl)c4C[C@H]3C[C@@H]12 | 8 µg/mL (≈ 17.2 µM) | 0.016 µg/mL (≈ 0.0344 µM) | 1.1 µg/mL (≈ 2.37 µM) | 0.5 µg/mL (≈ 1.08 µM) | 4 µg/mL (≈ 8.6 µM) | > 32 µg/mL | 4 µg/mL (≈ 8.6 µM) | 0.016 µg/mL (≈ 0.0344 µM) | 0.25 µg/mL (≈ 0.538 µM) | – | – | – | – | – | – |
| CN(C)CCCNc1nc(Cl)c2c(c1O)C(=O)C1=C(O)[C@]3(O)C(=O)C(C(N)=O)=C(O)[C@@H](N(C)C)[C@@H]3C[C@@H]1C2.Cl | 2 µg/mL | 2 µg/mL | 0.58 µg/mL | 16 µg/mL | 4 µg/mL | > 32 µg/mL | 8 µg/mL | 1 µg/mL | 8 µg/mL | – | – | – | – | – | – |
| CN(C)CC(C)(C)CNc1nc(Cl)c2c(c1O)C(=O)C1=C(O)[C@]3(O)C(=O)C(C(N)=O)=C(O)[C@@H](N(C)C)[C@@H]3C[C@@H]1C2.Cl | 0.125 µg/mL | 0.5 µg/mL | 0.7 µg/mL | 2 µg/mL | 0.125 µg/mL | 8 µg/mL | 2 µg/mL | 0.016 µg/mL | 0.5 µg/mL | 0.36 mg/kg | 0.125 µg/mL | 2 µg/mL | 4 µg/mL | 17 mg/kg | clearance [9]: 3.37 mL/min/kg; MIC (Streptococcus pneumoniae [11]): ≤ 0.016 µg/mL; MIC50 (Streptococcus pneumoniae [11]): ≤ 0.016 µg/mL; MIC90 (Streptococcus pneumoniae [11]): 0.063 µg/mL; Vd (in vivo): 1.26 L/kg; MIC50 (Escherichia coli [13]): 1 µg/mL; half-life [14]: 4.3 h; F (Rattus norvegicus): 0.8%; AUC [15]: 4870 ng·h/mL; MIC50 (Haemophilus influenzae): 1 µg/mL; MIC90 (Haemophilus influenzae): 1 µg/mL |
| CN(C)c1nc(NC(=O)CNC(C)(C)C)c(O)c2c1C[C@H]1C[C@H]3[C@H](N(C)C)C(O)=C(C(N)=O)C(=O)[C@@]3(O)C(O)=C1C2=O.Cl | 8 µg/mL | 16 µg/mL | 0.71 µg/mL | > 32 µg/mL | 4 µg/mL | > 32 µg/mL | 32 µg/mL | 4 µg/mL | 32 µg/mL | – | – | – | – | – | – |
| CN(C)[C@@H]1C(O)=C(C(N)=O)C(=O)[C@@]2(O)C(O)=C3C(=O)c4c(O)c(N)nc(F)c4C[C@H]3C[C@@H]12.Cl.Cl | 8 µg/mL | 0.063 µg/mL | 0.93 µg/mL | 1 µg/mL | 2 µg/mL | > 32 µg/mL | 2 µg/mL | 0.063 µg/mL | 0.25 µg/mL | – | – | – | – | – | – |
| CN(C)[C@@H]1C(O)=C(C(N)=O)C(=O)[C@@]2(O)C(O)=C3C(=O)c4c(O)c(NC(=O)CNC(C)(C)C)nc(F)c4C[C@H]3C[C@@H]12.Cl.Cl | 16 µg/mL | 4 µg/mL | 0.36 µg/mL | 16 µg/mL | 8 µg/mL | > 32 µg/mL | 16 µg/mL | 2 µg/mL | 8 µg/mL | – | – | – | – | – | – |
| CCCNc1nc(F)c2c(c1O)C(=O)C1=C(O)[C@]3(O)C(=O)C(C(N)=O)=C(O)[C@@H](N(C)C)[C@@H]3C[C@@H]1C2.Cl.Cl | 0.25 µg/mL | 0.25 µg/mL | 2.8 µg/mL | 8 µg/mL | 4 µg/mL | 16 µg/mL | 2 µg/mL | 4 µg/mL | 2 µg/mL | – | – | – | – | – | – |
| CN(C)c1ncc(O)c2c1C[C@H]1C[C@H]3[C@H](N(C)C)C(O)=C(C(N)=O)C(=O)[C@@]3(O)C(O)=C1C2=O.Cl.Cl | 2 µg/mL | 0.031 µg/mL | 0.76 µg/mL | 0.25 µg/mL | 8 µg/mL | > 32 µg/mL | 16 µg/mL | 0.063 µg/mL | 0.125 µg/mL | < 0.3 mg/kg | ≤ 0.016 µg/mL | 16 µg/mL | > 32 µg/mL | 4.3 mg/kg | clearance [9]: 15.3 mL/min/kg; MIC50 (Streptococcus pneumoniae [11]): 2 µg/mL; MIC90 (Streptococcus pneumoniae [11]): 4 µg/mL; Vd (in vivo): 4.18 L/kg; MIC (Staphylococcus aureus [12]): ≤ 0.016 µg/mL; Survival (Staphylococcus aureus [17]): 100%; MIC50 (Escherichia coli [13]): 0.25 µg/mL; half-life [14]: 3.1 h; F (Rattus norvegicus): 12.7%; AUC [15]: 1090 ng·h/mL; MIC50 (Haemophilus influenzae): 0.5 µg/mL; MIC90 (Haemophilus influenzae): 2 µg/mL |
| CN(C)[C@@H]1C(O)=C(C(N)=O)C(=O)[C@@]2(O)C(O)=C3C(=O)c4c(O)c(NC(=O)CNC(C)(C)C)nc(Cl)c4C[C@H]3C[C@@H]12.Cl.Cl.Cl | 32 µg/mL | 2 µg/mL | 0.78 µg/mL | 8 µg/mL | 16 µg/mL | > 32 µg/mL | 32 µg/mL | 1 µg/mL | 4 µg/mL | – | – | – | – | – | – |
| CN(C)[C@@H]1C(O)=C(C(N)=O)C(=O)[C@@]2(O)C(O)=C3C(=O)c4c(O)cccc4[C@@](C)(O)[C@H]3C[C@@H]12 [TETRACYCLINE] | – | – | – | – | – | > 32 µg/mL | – | 0.25 µg/mL (≈ 0.563 µM) | – | 0.35 mg/kg | 0.125 µg/mL (≈ 0.281 µM) | > 64 µg/mL | > 64 µg/mL | 17 mg/kg | MIC (Streptococcus pneumoniae [11]): 0.125 µg/mL (≈ 0.281 µM); MIC (Haemophilus influenzae): 0.25 µg/mL (≈ 0.563 µM) |
| CN(C)c1cc(NC(=O)CNC(C)(C)C)c(O)c2c1C[C@H]1C[C@H]3[C@H](N(C)C)C(O)=C(C(N)=O)C(=O)[C@@]3(O)C(O)=C1C2=O [TIGECYCLINE] | 0.063 µg/mL (≈ 0.108 µM) | 0.063 µg/mL (≈ 0.108 µM) | 0.47 µg/mL (≈ 0.803 µM) | 0.125 µg/mL (≈ 0.213 µM) | 0.016 µg/mL (≈ 0.0273 µM) | 0.5 µg/mL (≈ 0.854 µM) | 0.125 µg/mL (≈ 0.213 µM) | 0.016 µg/mL (≈ 0.0273 µM) | 0.125 µg/mL (≈ 0.213 µM) | 0.35 mg/kg | 0.063 µg/mL (≈ 0.108 µM) | 1 µg/mL (≈ 1.71 µM) | 0.5 µg/mL (≈ 0.854 µM) | 2.1 mg/kg | clearance [9]: 15.5 mL/min/kg; MIC (Streptococcus pneumoniae [11]): ≤ 0.016 µg/mL; MIC50 (Streptococcus pneumoniae [11]): ≤ 0.016 µg/mL; MIC90 (Streptococcus pneumoniae [11]): ≤ 0.016 µg/mL; Vd (in vivo): 6.12 L/kg; MIC50 (Escherichia coli [13]): 0.25 µg/mL (≈ 0.427 µM); half-life [14]: 4.6 h; F (Rattus norvegicus): 1.1%; AUC [15]: 1050 ng·h/mL; MIC50 (Haemophilus influenzae): 0.5 µg/mL (≈ 0.854 µM); MIC90 (Haemophilus influenzae): 0.5 µg/mL (≈ 0.854 µM) |
